Values after ≈ are worked out from the molar mass of the structure shown.
How the values were obtained:
Aqueous solubility = format: physicochemical
[1] = Cytotoxicity in mock-infected MT-4 cell cultures; format: cell-based; settings: human, mock-infected MT-4 cells
HIV-1 mutant E138K = assay: Anti-HIV-1 efficacy against mutant E138K in MT-4 cells; format: cell-based; settings: Human immunodeficiency virus 1, MT4, read-out: EC50 E138K
Summary of the method: (§1)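 MT-4 cells were infected with HIV-1 RT mutant strains. EC50 was the concentration giving 50% protection against viral cytopathicity, averaged from at least three independent experiments. Cytotoxicity in mock-infected cultures was read by MTT.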

CYP2C19 = CYP2C19 (Homo sapiens, UniProt P33261); assay: biochemical
CYP2C19, sequence (P33261 whole entry): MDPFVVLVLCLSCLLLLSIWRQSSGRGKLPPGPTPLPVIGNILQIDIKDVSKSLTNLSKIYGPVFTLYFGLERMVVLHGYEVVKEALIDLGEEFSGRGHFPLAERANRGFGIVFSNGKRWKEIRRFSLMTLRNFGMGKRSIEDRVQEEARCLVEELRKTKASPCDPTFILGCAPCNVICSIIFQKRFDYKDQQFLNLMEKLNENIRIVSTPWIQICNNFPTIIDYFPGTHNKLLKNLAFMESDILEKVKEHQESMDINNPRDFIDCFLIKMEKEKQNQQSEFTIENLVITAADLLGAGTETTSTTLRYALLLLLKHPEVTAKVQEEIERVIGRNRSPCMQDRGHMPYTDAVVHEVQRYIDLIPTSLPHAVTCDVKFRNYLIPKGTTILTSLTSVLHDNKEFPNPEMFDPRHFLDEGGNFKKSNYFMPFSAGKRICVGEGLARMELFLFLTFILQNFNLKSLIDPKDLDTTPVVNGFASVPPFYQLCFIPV

HIV-1 mutant K103N = assay: Anti-HIV-1 efficacy against mutant K103N in MT-4 cells; format: cell-based; settings: Human immunodeficiency virus 1, MT4, read-out: EC50 K103N
Summary of the method: as §1

[2] = test system: K103N, L100I, E138K, Y181C, and K103N + Y181C; assay: Anti-HIV-1 efficacy against mutant panel; format: cell-based; settings: Human immunodeficiency virus 1, read-out: EC50 value range
Summary of the method: as §1

WT HIV-1 RT = WT HIV-1 RT (Human immunodeficiency virus type 1 group M subtype B, UniProt P03366); assay: Inhibition of WT HIV-1 RT; format: biochemical
[3] = test system: HIV-1 mutant K103N + Y181C; assay: Anti-HIV-1 efficacy against mutant K103N + Y181C in MT-4 cells; format: cell-based; settings: Human immunodeficiency virus 1, MT4, read-out: EC50 K103N + Y181C
Summary of the method: as §1

HIV-1 mutant L100I = assay: Anti-HIV-1 efficacy against mutant L100I in MT-4 cells; format: cell-based; settings: Human immunodeficiency virus 1, MT4, read-out: EC50 L100I
Summary of the method: as §1

HIV-1 mutant Y181C = assay: Anti-HIV-1 efficacy against mutant Y181C in MT-4 cells; format: cell-based; settings: Human immunodeficiency virus 1, MT4, read-out: EC50 Y181C
Summary of the method: as §1

HIV-1 mutant Y188L = assay: Anti-HIV-1 efficacy against mutant Y188L in MT-4 cells; format: cell-based; settings: Human immunodeficiency virus 1, MT4, read-out: EC50 Y188L
Summary of the method: as §1

CYP3A4 = CYP3A4 (Homo sapiens, UniProt P08684); assay: Cytochrome P450 inhibition assay, CYP3A4; format: in vitro ADME
CYP3A4, sequence (P08684 whole entry): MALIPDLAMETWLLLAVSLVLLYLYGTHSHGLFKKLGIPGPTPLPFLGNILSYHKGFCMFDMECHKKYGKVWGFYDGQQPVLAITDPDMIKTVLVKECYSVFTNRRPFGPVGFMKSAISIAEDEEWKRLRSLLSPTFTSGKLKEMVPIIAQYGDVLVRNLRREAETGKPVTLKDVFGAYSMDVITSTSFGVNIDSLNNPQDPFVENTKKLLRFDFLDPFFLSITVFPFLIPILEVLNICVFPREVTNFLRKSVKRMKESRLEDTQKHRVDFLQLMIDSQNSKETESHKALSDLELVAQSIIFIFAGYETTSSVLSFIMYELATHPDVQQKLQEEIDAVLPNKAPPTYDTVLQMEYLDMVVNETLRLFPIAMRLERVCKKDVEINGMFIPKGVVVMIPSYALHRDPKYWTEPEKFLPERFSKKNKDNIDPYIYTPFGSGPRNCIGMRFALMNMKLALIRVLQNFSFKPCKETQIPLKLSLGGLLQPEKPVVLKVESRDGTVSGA

[4] = PK study in Sprague-Dawley rats; format: in vivo; settings: rat, plasma
Summary of the method: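 Six SD rats, 180–220 g, were fasted 12 h and randomised into an intravenous arm (1 mg/kg) and an intragastric arm. Blood was drawn from pre-dose to 720 min into heparin, and plasma was stored at −80 °C. Plasma was precipitated with acetonitrile, dried under nitrogen, reconstituted and assayed by HPLC-MS/MS. PK parameters and bioavailability came from concentration–time data.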

CYP2C9 = CYP2C9 (Homo sapiens, UniProt P11712); assay: Cytochrome P450 inhibition assay, CYP2C9; format: in vitro ADME
CYP2C9, sequence (P11712 whole entry): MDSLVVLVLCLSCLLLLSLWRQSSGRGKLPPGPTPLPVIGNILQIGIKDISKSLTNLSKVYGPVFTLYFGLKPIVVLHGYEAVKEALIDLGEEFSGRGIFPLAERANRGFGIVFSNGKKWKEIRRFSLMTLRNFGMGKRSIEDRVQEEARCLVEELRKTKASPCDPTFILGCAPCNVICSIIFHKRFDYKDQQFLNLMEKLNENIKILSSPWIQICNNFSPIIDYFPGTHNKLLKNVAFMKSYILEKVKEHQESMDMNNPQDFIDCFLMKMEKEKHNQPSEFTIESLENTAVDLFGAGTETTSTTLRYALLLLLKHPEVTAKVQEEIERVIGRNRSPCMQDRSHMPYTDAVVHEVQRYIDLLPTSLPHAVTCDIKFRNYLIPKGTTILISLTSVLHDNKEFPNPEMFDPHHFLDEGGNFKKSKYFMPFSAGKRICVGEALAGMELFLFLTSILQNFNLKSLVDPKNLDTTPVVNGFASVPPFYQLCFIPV

hERG potassium channels = hERG potassium channels (Homo sapiens, UniProt Q12809); assay: hERG channel Qpatch assay in CHO-hERG cells; format: cell-based
hERG potassium channels, sequence (Q12809 whole entry): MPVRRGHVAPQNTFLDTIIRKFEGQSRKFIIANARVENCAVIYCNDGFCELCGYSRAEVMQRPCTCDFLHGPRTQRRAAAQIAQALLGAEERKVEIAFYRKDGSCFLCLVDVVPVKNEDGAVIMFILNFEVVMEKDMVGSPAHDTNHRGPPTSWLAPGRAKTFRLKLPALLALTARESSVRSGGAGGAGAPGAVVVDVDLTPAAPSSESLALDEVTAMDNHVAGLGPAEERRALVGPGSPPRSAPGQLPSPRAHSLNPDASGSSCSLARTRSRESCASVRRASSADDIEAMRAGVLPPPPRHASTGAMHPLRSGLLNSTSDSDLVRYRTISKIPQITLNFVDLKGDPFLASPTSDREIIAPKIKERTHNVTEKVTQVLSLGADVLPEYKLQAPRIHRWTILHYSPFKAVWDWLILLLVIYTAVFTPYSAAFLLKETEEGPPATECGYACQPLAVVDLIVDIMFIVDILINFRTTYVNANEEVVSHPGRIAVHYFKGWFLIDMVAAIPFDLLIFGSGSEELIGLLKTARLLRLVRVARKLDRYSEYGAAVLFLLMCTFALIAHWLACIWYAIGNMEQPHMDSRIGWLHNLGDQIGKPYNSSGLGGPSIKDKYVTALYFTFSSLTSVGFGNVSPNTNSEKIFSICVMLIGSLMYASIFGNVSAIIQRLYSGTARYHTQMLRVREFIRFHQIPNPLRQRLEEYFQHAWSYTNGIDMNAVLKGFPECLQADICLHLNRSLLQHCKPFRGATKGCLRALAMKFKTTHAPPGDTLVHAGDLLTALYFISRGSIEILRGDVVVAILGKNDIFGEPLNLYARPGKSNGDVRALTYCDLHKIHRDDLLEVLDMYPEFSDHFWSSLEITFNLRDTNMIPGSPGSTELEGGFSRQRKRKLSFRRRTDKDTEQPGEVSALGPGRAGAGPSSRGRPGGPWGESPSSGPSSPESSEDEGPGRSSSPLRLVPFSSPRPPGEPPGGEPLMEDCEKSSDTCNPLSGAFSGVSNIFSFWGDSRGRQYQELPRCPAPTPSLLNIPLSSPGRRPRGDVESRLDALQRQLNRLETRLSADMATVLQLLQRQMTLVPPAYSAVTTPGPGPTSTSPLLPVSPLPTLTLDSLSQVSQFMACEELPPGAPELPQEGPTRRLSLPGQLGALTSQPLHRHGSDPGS

WT HIV-1 = assay: Anti-HIV-1 activity in MT-4 cells infected with HIV-1; format: cell-based
CYP2D6 = CYP2D6 (Homo sapiens, UniProt P10635); assay: Cytochrome P450 inhibition assay, CYP2D6; format: in vitro ADME
CYP2D6, sequence (P10635 whole entry): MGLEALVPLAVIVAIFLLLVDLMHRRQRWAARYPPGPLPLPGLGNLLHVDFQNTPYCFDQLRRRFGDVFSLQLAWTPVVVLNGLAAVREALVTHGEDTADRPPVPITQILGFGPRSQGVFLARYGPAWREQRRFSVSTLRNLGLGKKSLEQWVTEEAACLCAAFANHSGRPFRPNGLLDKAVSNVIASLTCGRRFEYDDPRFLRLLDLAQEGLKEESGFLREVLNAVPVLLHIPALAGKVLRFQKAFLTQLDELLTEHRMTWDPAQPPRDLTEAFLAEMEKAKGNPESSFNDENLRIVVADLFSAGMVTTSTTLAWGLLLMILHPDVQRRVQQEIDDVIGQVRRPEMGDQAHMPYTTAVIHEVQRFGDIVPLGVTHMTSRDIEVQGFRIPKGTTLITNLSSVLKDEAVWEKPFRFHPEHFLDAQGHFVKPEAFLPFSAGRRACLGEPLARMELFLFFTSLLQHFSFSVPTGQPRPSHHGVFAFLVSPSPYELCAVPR

CYP1A2 = target: T1, CYP1A2 (Homo sapiens, UniProt P05177); assay: Cytochrome P450 inhibition assay, CYP1A2; format: in vitro ADME
T1 sequence (P05177 1-516): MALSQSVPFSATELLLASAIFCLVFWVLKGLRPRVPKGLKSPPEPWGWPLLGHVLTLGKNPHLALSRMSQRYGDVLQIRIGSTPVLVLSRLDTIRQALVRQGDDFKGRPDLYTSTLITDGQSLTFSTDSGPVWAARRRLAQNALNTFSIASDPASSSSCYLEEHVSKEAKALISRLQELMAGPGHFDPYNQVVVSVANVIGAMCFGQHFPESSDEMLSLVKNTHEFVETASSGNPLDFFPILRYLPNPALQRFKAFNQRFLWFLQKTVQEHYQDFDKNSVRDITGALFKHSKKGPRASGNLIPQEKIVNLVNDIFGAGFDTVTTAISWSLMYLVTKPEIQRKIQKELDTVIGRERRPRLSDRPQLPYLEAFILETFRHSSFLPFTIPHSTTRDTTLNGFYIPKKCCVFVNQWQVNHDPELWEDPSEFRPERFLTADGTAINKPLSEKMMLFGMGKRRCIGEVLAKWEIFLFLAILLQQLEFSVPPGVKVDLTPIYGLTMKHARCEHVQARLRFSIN

Acute toxicity assay = format: in vivo, ICR mice; settings: single intragastric administration of 1.2 g/kg
Summary of the method: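 ICR mice, 24–28 g, aged 5–6 weeks (4 male, 4 female), were randomised into 4 groups. Test compound was given as a single intragastric dose. Body weight, behaviour and coat colour were followed for 14 days. Mice were then euthanised, and kidney, lung, spleen, liver, heart and brain were HE-stained for histology.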

Cn1c(Cn2ccc(C(F)(F)F)c(Oc3cccc4cnccc34)c2=O)n[nH]c1=O [7w]
solubility (Aqueous solubility; pH 2, aqueous buffer): 4470 µg/mL (≈ 10700 µM)
solubility (Aqueous solubility; pH 7, aqueous buffer): 38 µg/mL (≈ 91.1 µM)
solubility (Aqueous solubility; pH 7.4, aqueous buffer): 53 µg/mL (≈ 127 µM)
CC50 [1]: 274000 ± 10600 nM
EC50 (HIV-1 mutant E138K): 49 ± 13 nM
IC50 (CYP2C19): 26800 nM
EC50 (HIV-1 mutant K103N): 71 ± 19 nM
EC50 [2]: 35 to 140 nM
IC50 (WT HIV-1 RT): 120 ± 7 nM
EC50 [3]: 140 ± 90 nM
EC50 (HIV-1 mutant L100I): 38 ± 17 nM
EC50 (HIV-1 mutant Y181C): 50 ± 11 nM
EC50 (HIV-1 mutant Y188L): 5350 ± 2150 nM
IC50 (CYP3A4): > 50000 nM
Cmax ([4]; iv, 1 mg/kg): 456 ± 51.1 ng/mL
Tmax ([4]; iv, 1 mg/kg): 4.98 min
half-life ([4]; iv, 1 mg/kg): 17.4 ± 12.6 min
AUC ([4]; iv, 1 mg/kg, AUC0‒t, 1.0 mg/kg (i.v.)): 229 ± 45.3 ng·h/mL
AUC ([4]; iv, 1 mg/kg, AUC0‒∞, 1.0 mg/kg (i.v.)): 230 ± 46 ng·h/mL
MRT ([4]; iv, 1 mg/kg, MRT0‒t, 1.0 mg/kg (i.v.)): 21.1 ± 2.5 min
MRT ([4]; iv, 1 mg/kg, MRT0‒∞, 1.0 mg/kg (i.v.)): 22 ± 28 min
Cmax ([4]; po, 5 mg/kg): 2888 ± 9.71 ng/mL
Tmax ([4]; po, 5 mg/kg): 25 ± 8.64 min
bioavailability ([4]; po, 5 mg/kg): 27.1 ± 0.0219%
half-life ([4]; po, 5 mg/kg): 107 ± 17.4 min
AUC ([4]; po, 5 mg/kg, AUC0‒t, 5.0 mg/kg (p.o.)): 304 ± 24.5 ng·h/mL
AUC ([4]; po, 5 mg/kg, AUC0‒∞, 5.0 mg/kg (p.o.)): 312 ± 25.3 ng·h/mL
MRT ([4]; po, 5 mg/kg, MRT0‒t, 5.0 mg/kg (p.o.)): 70.2 ± 9.18 min
MRT ([4]; po, 5 mg/kg, MRT0‒∞, 5.0 mg/kg (p.o.)): 85.2 ± 8.4 min
IC50 (CYP2C9): 19600 nM
IC50 (hERG potassium channels): > 40000 nM
EC50 (WT HIV-1; Human immunodeficiency virus 1, MT4): 22 ± 10 nM
SI (WT HIV-1; selectivity index, the ratio of CC50/EC50, WT HIV-1): 12,497.73
IC50 (CYP2D6): > 50000 nM
IC50 (CYP1A2): > 50000 nM
Pathological damage of six main organs (HE staining) (Acute toxicity assay; after 14 days): no obvious pathological damage
Behavior and weight (Acute toxicity assay; observed 14 days): normal behavior and weight
Mortality (Acute toxicity assay; observed 14 days): did not result in any fatalities

Source: PMC10692386 (Acta Pharmaceutica Sinica. B, 2023)
